Assay results reported in PMC3062473 (ChemMedChem, 2010).

How the values were obtained:
Caspase 7 = target: T1, Caspase 7 (Homo sapiens, UniProt P55210); assay: Reaction Biology caspase panel; format: biochemical
T1 sequence (P55210 24-198 limits assumed): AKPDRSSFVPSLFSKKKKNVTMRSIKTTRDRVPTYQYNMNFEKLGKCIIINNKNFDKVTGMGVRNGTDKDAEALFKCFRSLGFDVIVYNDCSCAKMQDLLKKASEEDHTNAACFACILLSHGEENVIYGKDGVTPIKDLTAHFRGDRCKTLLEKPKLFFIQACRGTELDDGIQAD
T1 sequence (P55210 207-303 limits assumed): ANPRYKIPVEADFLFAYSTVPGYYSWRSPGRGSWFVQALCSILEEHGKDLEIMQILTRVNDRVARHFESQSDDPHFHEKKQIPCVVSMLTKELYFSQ

Caspase 6 = target: T2, Caspase 6 (Homo sapiens, UniProt P55212); assay: Reaction Biology caspase panel; format: biochemical
T2 sequence (P55212 24-179 limits assumed): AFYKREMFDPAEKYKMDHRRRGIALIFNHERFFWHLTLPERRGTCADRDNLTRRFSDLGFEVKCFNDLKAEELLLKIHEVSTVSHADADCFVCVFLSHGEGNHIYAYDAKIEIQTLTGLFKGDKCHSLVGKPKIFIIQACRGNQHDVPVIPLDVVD
T2 sequence (P55212 194-293 limits assumed): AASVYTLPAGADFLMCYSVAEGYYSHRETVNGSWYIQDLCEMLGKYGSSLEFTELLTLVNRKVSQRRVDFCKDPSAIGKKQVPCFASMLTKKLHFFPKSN

[1] = Aqueous degradation study by LCMS over 96 hours; format: physicochemical; conditions: for aqueous stability (in words): up to 96 hours
Microsomal stability = format: in vitro ADME, human; conditions: for microsomal CLint / half-life: human, liver microsomes; for half-life: Microsomal Stability t1/2, human liver microsomes
Summary of the method: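 Human microsomal stability, profiled by a contract lab alongside internal control compounds. Includes minus-NADPH and minus-compound control incubations.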

Pgp = Pgp (Homo sapiens, UniProt P08183); assay: Caco-2 permeability in the presence of verapamil; format: in vitro ADME; conditions: Caco-2 control experiment with verapamil
Chain of Pgp (P08183 whole entry): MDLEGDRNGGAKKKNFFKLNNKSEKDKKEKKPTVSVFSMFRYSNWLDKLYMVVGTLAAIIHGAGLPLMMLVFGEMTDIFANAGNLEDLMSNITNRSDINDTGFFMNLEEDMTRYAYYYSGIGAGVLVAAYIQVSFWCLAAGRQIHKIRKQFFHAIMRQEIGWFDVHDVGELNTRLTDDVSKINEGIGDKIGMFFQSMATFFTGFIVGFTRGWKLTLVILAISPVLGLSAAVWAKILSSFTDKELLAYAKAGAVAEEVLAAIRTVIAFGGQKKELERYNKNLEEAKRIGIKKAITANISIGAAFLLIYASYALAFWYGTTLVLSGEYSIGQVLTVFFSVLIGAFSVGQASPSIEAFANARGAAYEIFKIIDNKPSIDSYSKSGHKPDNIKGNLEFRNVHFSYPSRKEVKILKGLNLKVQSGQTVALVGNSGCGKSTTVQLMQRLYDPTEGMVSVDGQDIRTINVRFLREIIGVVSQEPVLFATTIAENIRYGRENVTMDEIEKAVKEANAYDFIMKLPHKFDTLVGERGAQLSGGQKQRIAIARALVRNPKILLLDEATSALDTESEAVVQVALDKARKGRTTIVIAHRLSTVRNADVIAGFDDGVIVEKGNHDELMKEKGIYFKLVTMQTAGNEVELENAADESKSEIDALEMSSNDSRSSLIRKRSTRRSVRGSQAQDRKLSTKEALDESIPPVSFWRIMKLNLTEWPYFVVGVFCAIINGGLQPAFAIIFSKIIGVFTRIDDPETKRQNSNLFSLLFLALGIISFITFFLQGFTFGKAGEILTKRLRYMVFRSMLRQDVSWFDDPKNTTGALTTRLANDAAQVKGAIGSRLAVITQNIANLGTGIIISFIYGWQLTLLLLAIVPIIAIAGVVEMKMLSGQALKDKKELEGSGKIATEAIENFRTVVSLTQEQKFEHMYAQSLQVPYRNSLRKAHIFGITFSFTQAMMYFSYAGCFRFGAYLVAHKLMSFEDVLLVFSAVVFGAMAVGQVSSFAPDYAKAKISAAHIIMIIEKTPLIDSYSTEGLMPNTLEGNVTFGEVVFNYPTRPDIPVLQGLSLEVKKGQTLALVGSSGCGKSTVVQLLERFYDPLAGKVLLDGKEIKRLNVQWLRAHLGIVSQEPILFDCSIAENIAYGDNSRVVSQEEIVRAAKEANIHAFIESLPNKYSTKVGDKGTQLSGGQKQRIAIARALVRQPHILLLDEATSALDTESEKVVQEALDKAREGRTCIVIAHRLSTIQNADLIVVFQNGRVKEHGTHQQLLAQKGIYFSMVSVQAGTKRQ

[2] = Bi-directional Caco-2 permeability; format: in vitro ADME; conditions: human
Summary of the method: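 Contract-lab bidirectional Caco-2 permeability. Run as three separate experiments, each with two separate internal control groups.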

[3] = Plasma protein binding, equilibrium dialysis in 100% plasma; format: in vitro ADME, human; conditions: human, plasma (100%)
Caspase 10 = target: T3, Caspase 10 (Homo sapiens, UniProt Q92851); assay: Reaction Biology caspase panel; format: biochemical
T3 sequence (Q92851 220-415 limits assumed): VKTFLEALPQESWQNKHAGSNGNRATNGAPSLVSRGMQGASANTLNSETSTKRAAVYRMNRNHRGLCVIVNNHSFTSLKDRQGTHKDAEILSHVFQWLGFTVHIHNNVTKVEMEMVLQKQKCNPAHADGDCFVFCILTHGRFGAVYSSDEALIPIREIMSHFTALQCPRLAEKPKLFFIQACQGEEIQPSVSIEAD
T3 sequence (Q92851 416-521 limits assumed): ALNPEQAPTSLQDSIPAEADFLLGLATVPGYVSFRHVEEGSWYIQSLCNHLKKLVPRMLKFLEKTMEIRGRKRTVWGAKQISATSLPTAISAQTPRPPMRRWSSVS

Caspase 4 = target: T4, Caspase 4 (Homo sapiens, UniProt P49662); assay: Reaction Biology caspase panel; format: biochemical
T4 sequence (P49662 81-270 limits assumed): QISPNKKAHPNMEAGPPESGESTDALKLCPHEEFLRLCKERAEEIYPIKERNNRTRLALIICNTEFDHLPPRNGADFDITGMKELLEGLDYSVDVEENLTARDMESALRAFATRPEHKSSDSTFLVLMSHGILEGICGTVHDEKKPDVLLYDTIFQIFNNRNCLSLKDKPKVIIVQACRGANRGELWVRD
T4 sequence (P49662 290-377 limits assumed): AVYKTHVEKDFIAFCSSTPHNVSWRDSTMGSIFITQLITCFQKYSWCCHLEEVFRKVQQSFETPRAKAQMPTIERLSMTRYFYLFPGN

Caspase 14 = target: T5, Caspase 14 (Homo sapiens, UniProt P31944); assay: Reaction Biology caspase panel; format: biochemical
T5 sequence (P31944 6-146 limits assumed): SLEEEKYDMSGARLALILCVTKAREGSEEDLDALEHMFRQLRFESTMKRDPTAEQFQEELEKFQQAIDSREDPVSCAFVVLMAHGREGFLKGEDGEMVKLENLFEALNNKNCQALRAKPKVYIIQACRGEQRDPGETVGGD
T5 sequence (P31944 153-242 limits assumed): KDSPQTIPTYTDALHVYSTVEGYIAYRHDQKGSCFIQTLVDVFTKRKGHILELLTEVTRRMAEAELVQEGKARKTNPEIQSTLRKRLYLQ

Caspase 9 = target: T6, Caspase 9 (Homo sapiens, UniProt P55211); assay: Reaction Biology caspase panel; format: biochemical
T6 sequence (P55211 1-315 limits assumed): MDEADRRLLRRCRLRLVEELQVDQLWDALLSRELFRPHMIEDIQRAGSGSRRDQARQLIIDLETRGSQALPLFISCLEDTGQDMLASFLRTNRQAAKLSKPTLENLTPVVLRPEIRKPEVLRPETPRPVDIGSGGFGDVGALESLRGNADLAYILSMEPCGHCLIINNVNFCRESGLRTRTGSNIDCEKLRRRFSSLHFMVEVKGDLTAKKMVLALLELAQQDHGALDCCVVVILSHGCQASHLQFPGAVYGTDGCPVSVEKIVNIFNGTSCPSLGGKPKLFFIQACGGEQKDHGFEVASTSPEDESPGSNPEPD
T6 sequence (P55211 331-416 limits assumed): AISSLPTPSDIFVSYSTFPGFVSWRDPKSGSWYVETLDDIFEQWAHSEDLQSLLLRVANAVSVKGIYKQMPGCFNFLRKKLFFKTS

Caspase 3 = target: T7, Caspase 3 (Homo sapiens, UniProt P42574); assay: Reaction Biology caspase panel; format: biochemical
T7 sequence (P42574 29-175 limits assumed): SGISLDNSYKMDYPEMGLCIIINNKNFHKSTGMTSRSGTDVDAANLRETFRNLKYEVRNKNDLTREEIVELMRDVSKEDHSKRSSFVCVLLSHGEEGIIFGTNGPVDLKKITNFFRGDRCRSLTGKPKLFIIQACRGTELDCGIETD
T7 sequence (P42574 176-277 limits assumed): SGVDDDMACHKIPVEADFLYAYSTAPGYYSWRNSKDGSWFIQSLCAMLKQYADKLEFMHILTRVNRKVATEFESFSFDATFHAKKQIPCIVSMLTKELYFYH

caspase 1 [4] = target: T8, caspase 1 (Homo sapiens, UniProt P29466); assay: Reaction Biology caspase panel; format: biochemical
T8 sequence (P29466 120-297 limits assumed): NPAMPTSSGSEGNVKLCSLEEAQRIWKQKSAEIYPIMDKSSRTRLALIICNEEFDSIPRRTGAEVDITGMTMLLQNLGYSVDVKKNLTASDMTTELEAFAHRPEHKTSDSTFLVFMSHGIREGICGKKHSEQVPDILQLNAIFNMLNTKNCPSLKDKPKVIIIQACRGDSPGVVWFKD
T8 sequence (P29466 317-404 limits assumed): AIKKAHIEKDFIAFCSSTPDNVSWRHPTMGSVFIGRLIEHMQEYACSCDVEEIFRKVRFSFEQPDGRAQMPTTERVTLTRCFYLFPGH

Caspase 5 = target: T9, Caspase 5 (Homo sapiens, UniProt P51878); assay: Reaction Biology caspase panel; format: biochemical
T9 sequence (P51878 137-327 limits assumed): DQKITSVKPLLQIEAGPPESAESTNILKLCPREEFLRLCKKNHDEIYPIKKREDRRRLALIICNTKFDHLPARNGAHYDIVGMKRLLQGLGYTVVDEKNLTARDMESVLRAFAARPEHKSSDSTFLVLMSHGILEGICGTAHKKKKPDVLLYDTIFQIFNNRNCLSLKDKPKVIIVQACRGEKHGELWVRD
T9 sequence (P51878 347-434 limits assumed): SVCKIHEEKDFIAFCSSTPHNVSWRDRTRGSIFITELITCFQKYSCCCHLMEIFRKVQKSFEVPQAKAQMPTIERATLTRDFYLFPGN

Caspase 8 = Caspase 8 (Homo sapiens, UniProt Q14790); assay: Reaction Biology caspase panel; format: biochemical
Chain of Caspase 8 (Q14790 217-374 limits assumed): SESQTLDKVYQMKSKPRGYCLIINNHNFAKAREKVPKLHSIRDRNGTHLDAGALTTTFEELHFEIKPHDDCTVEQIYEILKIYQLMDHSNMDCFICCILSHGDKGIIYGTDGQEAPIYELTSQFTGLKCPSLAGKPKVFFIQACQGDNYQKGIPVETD
Chain of Caspase 8 (Q14790 385-479 limits assumed): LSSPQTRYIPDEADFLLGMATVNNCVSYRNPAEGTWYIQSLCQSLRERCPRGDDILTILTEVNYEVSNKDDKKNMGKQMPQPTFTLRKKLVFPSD

caspase 1 [5] = target: T8, caspase 1; assay: Caspase 1 fluorescence assay, Ac-LEHD-AMC substrate, 2 nM enzyme; format: biochemical
Summary of the method: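 Compound added from DMSO as a 12-point duplicate titration (0.65 pM to 57.5 μM) and preincubated 15 min at RT. Then 5 μM Ac-LEHD-AMC final was added and the initial rate followed 20 min at RT (ex 340/em 450 nm). Percent inhibition was taken against median uninhibited and uncatalyzed controls, with a four-parameter Hill fit.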

Row | SMILES | IC50 (Caspase 7) [µM] | IC50 (Caspase 6) [µM] | aqueous stability (in words) ([1]; neutral (pH 7)) | microsomal CLint (Microsomal stability) [µL/min/mg] | substrate for Pgp efflux (Pgp) | Papp A→B [2] [×10⁻⁶ cm/s] | Papp B→A [2] [×10⁻⁶ cm/s] | fraction unbound [3] | IC50 (Caspase 10) [µM] | IC50 (Caspase 4) [nM] | aqueous stability (in words) ([1]; acidic (pH 2)) | half-life (Microsomal stability) [min] | IC50 (Caspase 14) [µM] | IC50 (Caspase 9) [nM] | IC50 (Caspase 3) [µM] | IC50 (caspase 1 [4]) [nM] | IC50 (Caspase 5) [nM] | IC50 (Caspase 8) [µM] | IC50 (caspase 1 [5]) [nM] | aqueous stability (in words) ([1]; basic (pH 8)) | further results
1 | CC(=O)N[C@@H](CC(=O)O)C(=O)N[C@@H](CCC(=O)O)C(=O)N[C@H](C(=O)N[C@H](C=O)CC(=O)O)C(C)C [Ac-DEVD-CHO, reference compound] | 0.00354 | 0.122 |  |  |  |  |  |  |  |  |  |  |  |  |  |  |  |  |  |  | 
2 | CCO[C@@H]1OC(=O)C[C@@H]1NC(=O)[C@@H]1CCCN1C(=O)[C@@H](NC(=O)c1ccc(N)c(Cl)c1)C(C)(C)C [Compound 1, reference compound] |  |  | moderate degradation | 0.147 | substrates for Pgp efflux | 0.797 | 32.7 | 0.006 |  |  |  |  |  |  |  |  |  |  |  |  | degradation ([1]; pH 2, after 3.5 hours): 40%; compound decomposed ([1]; water (pH 7), after 48 hours): over 50%; Microsomal Stability t1/2 (Microsomal stability; human liver microsomes, listed as VX-765): 6.549 days
3 | CCOC(=O)C[C@@H](C#N)NC(=O)[C@@H]1CCCN1C(=O)[C@@H](NC(=O)c1ccc(N)c(Cl)c1)C(C)(C)C [Compound 3, (S)-ethyl 3-((S)-1-((S)-2-(4-amino-3-chlorobenzamido)-3,3-dimethylbutanoyl)pyrrolidine-2-carboxamido)-3-cyanopropanoate] | > 10 | > 10 | exceptionally stable | 27.4 | substrates for Pgp efflux | 0.445 | 9.59 | 0.071 | > 10 | > 10000 | exceptionally stable | 50.7 | > 10 | 1610 | > 10 | 43.4 | 1570 | > 10 | 145 |  | degradation (in words) ([1]; basic (pH 8), after 22 hours): fully degraded; degradation in liver microsomes without NADPH (Microsomal stability; without NADPH as a cofactor): slight degree of degradation
4 | CC(C)(C)[C@H](NC(=O)c1ccc(N)c(Cl)c1)C(=O)N1CCC[C@H]1C(=O)N[C@H](C#N)CC(=O)O [Compound 4, (S)-3-((S)-1-((S)-2-(4-amino-3-chlorobenzamido)-3,3-dimethylbutanoyl)pyrrolidine-2-carboxamido)-3-cyanopropanoic acid] | > 10 | > 10 | moderate to good | 10.3 |  | 0.144 | 0.06 | 0.431 | 0.0897 | 13.8 | moderate to good | 134 | 0.801 | 2.17 | > 10 | 0.023 | 3.6 | 0.0252 | 0.316 | exceedingly stable | degradation ([1]; acidic (pH 2), after 72 hours): 50%; degradation ([1]; neutral (pH 7), after 72 hours): 50%; Ki (caspase 1 [5]): 0.4 nM
5 | CC(C)(C)[C@H](NC(=O)c1ccc(N)c(Cl)c1)C(=O)N1CCC[C@H]1C(=O)N[C@H](C#N)Cc1nnn[nH]1 [Compound 16, (S)-1-((S)-2-(4-amino-3-chlorobenzamido)-3,3-dimethylbutanoyl)-N-((S)-1-cyano-2-(1H-tetrazol-5-yl)ethyl)pyrrolidine-2-carboxamide] | > 10 | > 10 | resistant to degradation | 9.38 |  | 0.13 | 0.193 | 0.243 | > 10 | 1380 | resistant to degradation | 148 | > 10 | 91.5 | > 10 | 2.58 | 1300 | > 10 | 20.4 | resistant to degradation | 
